Test [1] deals with Mus musculus. Kind of test: Retention for passive avoidance learning in mice at dose 2.5 mg/kg. In kind it is functional, organism-based. Details: dose 2.5 mg/kg. The essentials:
(§1)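 Naive male CF-1 mice (19–21 g at shipment), 20 per dose, each used once. Dosed i.p. as an aqueous solution or methocel suspension 1 h before footshock training, with a saline group run in parallel. At the test, mice were placed on an outside shelf; entering the box within 60 s counted as no retention. Values are percent retention. A day was discarded unless controls scored 65–75%.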

Test [2] relates to Mus musculus. Briefly: (§2) Compound was tested for cognitive activity by measuring retention for passive avoidance learning in mice at dose 0.63 mg/kg. Set-up: dose 0.63 mg/kg. In kind it is functional, organism-based. The essentials: (§3)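 Male CF-1 mice (19–21 g at shipment), 20 per dose group, each used once. Given ip an aqueous solution or methocel suspension 1 h before footshock training, with a saline group run alongside. Retention test: mouse placed on an outer shelf of the box; entering within 60 s scored as not retained. Value is percent retention. Days with control retention outside 65–75% were discarded.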

The species named for test [3] is Mus musculus.
In test [4] the test system is Mus musculus. Briefly: Compound was tested for cognitive activity by measuring retention for passive avoidance learning in mice at dose 1.25 mg/kg. The test is classed as functional, organism-based. Set-up: dose 1.25 mg/kg. The essentials: as §3
Test [5] has as its system Mus musculus. Kind of test: Compound was tested for cognitive activity by measuring retention for passive avoidance learning in mice at dose 0.32 mg/kg. The test is classed as functional, organism-based. Details: dose 0.32 mg/kg. The gist of the method: as §3
Test [6] concerns Mus musculus. Briefly: Compound was tested for cognitive activity by measuring retention for passive avoidance learning in mice at dose 20 mg/kg. In kind it is functional, organism-based. Set-up: dose 20 mg/kg. The gist of the method:
as §1

Test [7] deals with Mus musculus. Kind of test: Retention for passive avoidance learning in mice at dose 5.0 mg/kg. In kind it is functional, organism-based. Details: dose 5 mg/kg. The essentials:
as §1

The subject of test [8] is Mus musculus. Kind of test: Retention for passive avoidance learning in mice at dose 5 mg/kg. Set-up: dose 5 mg/kg. The test is classed as functional, organism-based. The gist of the method: as §1
The test system of test [9] is Mus musculus. Briefly: Compound was tested for cognitive activity by measuring retention for passive avoidance learning in mice at dose 10 mg/kg. Details: dose 10 mg/kg. In kind it is functional, organism-based. The gist of the method:
as §3

Test [10] has as its system Mus musculus. Kind of test: Compound was tested for cognitive activity by measuring retention for passive avoidance learning in mice at dose 40 mg/kg. In kind it is functional, organism-based. Details: dose 40 mg/kg. The gist of the method: as §1
For test [11], the system named is Mus musculus. Briefly: Retention for passive avoidance learning in mice at dose 80 mg/kg. In kind it is functional, organism-based. Details: dose 80 mg/kg. The gist of the method:
as §1

The subject of test [12] is Mus musculus. Kind of test: Retention for passive avoidance learning in mice at dose 20 mg/kg. In kind it is functional, organism-based. Details: dose 20 mg/kg. The essentials:
as §1

Test [13] has as its system Mus musculus. Briefly: Retention for passive avoidance learning in mice at dose 1.25 mg/kg. Set-up: dose 1.25 mg/kg. In kind it is functional, organism-based. The essentials: as §1
For test [14], the system named is Mus musculus. Kind of test: Compound was tested for cognitive activity by measuring retention for passive avoidance learning in mice at dose 0.15 mg/kg. In kind it is functional, organism-based. Set-up: dose 0.15 mg/kg. The gist of the method:
as §3

Test [15] is filed under the species Mus musculus. The source holds these as a separate data set.
Test [16] has as its system Mus musculus. Briefly: Compound was tested for cognitive activity by measuring retention for passive avoidance learning in mice at dose 20 mg/kg i. The test is classed as functional, organism-based. Details: dose 20 mg/kg. The gist of the method: as §3
For test [17], the system named is Mus musculus. Kind of test: Compound was tested for cognitive activity by measuring retention for passive avoidance learning in mice at dose 2.5 mg/kg. The test is classed as functional, organism-based. Set-up: dose 2.5 mg/kg. The gist of the method:
as §3

In test [18] the test system is Mus musculus. The description is as §2. In kind it is functional, organism-based. Set-up: dose 0.63 mg/kg. The gist of the method:
as §1
The source holds these as a separate data set.

For test [19], the system named is Mus musculus. Kind of test: Compound was tested for lethality in mice at a dose 80 mg/kg intraperitoneally; L denotes lethal at this dose. In kind it is functional, organism-based. Set-up: dose 80 mg/kg. The essentials: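 Male CF-1 mice, 20 per group, were given the agent i.p. as an aqueous solution or methocel suspension 1 h before passive-avoidance training. The table entry L marks a dose that killed the animals.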

The species entered for test [20] is Mus musculus. The source holds these as a separate data set.

Structures are written as SMILES.

Regarding `CN1CCC[C@H]1c1cccnc1`, the Retention in test [1] is 27%; in test [2], 75%; in [3] it was “Lethal”; in test [4], 53%; in [5] it was 70%.
Regarding `Brc1ccccc1Oc1cccnc1`, the figures for the Retention in test [6] and in [7] were 50% and 65%, respectively.
Consider `C=C(C)[C@@H]1[C@H]2OC(=O)[C@@H]1[C@]1(O)C[C@H]3OC34C(=O)O[C@H]2[C@@]41C.CC(C)(O)[C@@H]1[C@H]2OC(=O)[C@@H]1[C@]1(O)C[C@H]3OC34C(=O)O[C@H]2[C@@]41C` (some centres not stated), for which the Retention in test [1] is 80%; in test [8], 70%; in [2], 80%; in [4], 90%; in test [5], 65%.
`NC1=NC(=O)C(c2ccccc2)O1` (configuration not stated): the Retention in test [9] is 70%; in test [10], 83%; in test [8] it was 30%; in [11], 77%; in [12], 83%.
As for `[Cl-].[Li+]`, the Retention was 70% in test [1]; 31% in test [9]; 23% in test [10]; 0% in test [8]; 38% in test [11]; 60% in test [2]. Moreover, the Retention in test [13] came to 84%.
Turning to `O=C1C[C@@H]2OCC=C3CN4CC[C@]56c7ccccc7N1[C@H]5[C@H]2[C@H]3C[C@H]46`, the Retention in [2] worked out at 75%; in test [5], 70%.
As for `O=c1[nH]c2ccccc2n1C1CCN(CCCC(c2ccc(F)cc2)c2ccc(F)cc2)CC1`, the Retention amounted to 43% in [14], 27% in test [2] and 40% in test [5].
For the compound `CNC(=O)Oc1ccc2c(c1)[C@]1(C)CCN(C)[C@@H]1N2C`, the Retention in [14] is 45%; in test [15], “Lethal”; in test [5], 35%.
For the compound `CCCC(C)C1(CC)C(=O)NC(=O)NC1=O` (configuration not stated), the Retention came to 7% in [1], 23% in test [2] and 40% in test [13].
For the compound `CN(C)CCCN1c2ccccc2CCc2ccccc21`, the Retention amounted to 80% in test [9], 72% in test [10], 65% in test [8] and 77% in [12].
With `O=C1NC(=O)C(c2ccccc2)(c2ccccc2)N1`, the Retention was found to be 75% in test [1]; 43% in [9]; 55% in test [16]; 50% in test [10]; 90% in test [8]; 15% in test [11]. This compound came in with a Retention in test [13] of 85%.
Take `Cn1c(=O)c2c(ncn2C)n(C)c1=O`: the Retention in test [1] stood at 37%; in test [9], 3%; in [10], 3%; in [8] it was 37%; in [11], 0%; in test [2], 70%. Also, the Retention in test [13] was found to be 87%.
For `C[C@H](N)Cc1ccccc1`, the Retention was 45% in [14]; 100% in [2]; 60% in test [4]; 65% in [17]; 80% in [5].
Regarding `Fc1ccccc1Oc1cccnc1`, the Retention in test [1] is 80%; in test [11] it was 50%; in test [7], 90%; in test [12], 85%; in test [13], 65%; in test [18], 60%.
For `[O-][n+]1cccc(Oc2cccnc2)c1`, the Retention in test [1] turned out to be 65%; in [11], 85%; in test [7], 85%; in test [12], 85%; in test [13], 45%; in test [18], 60%.
Turning to `C1CCc2nnnn2CC1`, the Retention is 65% in test [9]; 80% in test [10]; 80% in test [8]; “Lethal at this dose” in [19]; 80% in test [12].
On to `COC(=O)C(c1ccccc1)C1CCCCN1` (configuration not stated), for which the Retention was 50% in [1]; 65% in test [9]; 90% in [8]; 87% in [12]; 50% in [13].
On to `CN1[C@@H]2C[C@@H](OC(=O)[C@H](CO)c3ccccc3)C[C@H]1[C@@H]1O[C@@H]12`, for which the Retention in [14] was determined as 65%; in test [2], 30%; in test [4], 35%; in test [5], 65%.
For `N[C@@H]1C[C@H]1c1ccccc1.N[C@H]1C[C@@H]1c1ccccc1`, the Retention in test [9] is 80%; in test [20] it was “Lethal at this dose”; in [8] it was 75%; in test [12], 55%.
In the case of `Clc1ccccc1Oc1cccnc1`, the Retention in test [1] is 40%; in [11], 40%; in test [7], 95%; in test [12], 80%; in test [13], 45%; in test [18], 60%.
Take `Brc1ccc(Oc2cccnc2)cc1`: the Retention is 70% in test [1]; 85% in test [11]; 90% in test [7]; 70% in [12]; 75% in test [13]; 75% in test [18].
Consider `Fc1cccc(Oc2cccnc2)c1`, for which the Retention in test [1] was 75%; in test [11] it was 55%; in test [7] it was 90%; in [12] it was 55%; in test [13] it was 75%; in test [18], 65%.
On to `Fc1ccc(Oc2cccnc2)cc1`, for which the Retention came to 85% in test [1]; 50% in test [11]; 95% in test [7]; 80% in test [12]; 60% in [13]; 35% in [18].
For the compound `c1ccc(Oc2cccnc2)cc1`, the Retention amounted to 90% in [1]; 35% in test [11]; 100% in [7]; 70% in test [12]; 90% in test [13]; 65% in test [18].
For `CCC1(C)CC(=O)NC1=O` (configuration not stated), the Retention came out at 63% in [9], 90% in test [16], 70% in test [10] and 95% in test [11].

Values taken from ChEMBL document CHEMBL1121804, “Cognition-activating properties of 3-(Aryloxy)pyridines” (J Med Chem, 1981).
